Measurements taken from PubChem BioAssay.
Calls of active or inactive are those of the source.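 Rule for the calls, unless noted: active = fluorescence slope higher than the sample average by over 3 SD (cut at about -0.22 in these data, passing the limit was not always enough); inactive = the rest.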

What was measured:
[1] = inhibitors of TNFa-induced NFkB p65 translocation, primary screen, imaging, HUVEC, MLSMR starter and 10KST1 sets (AID 438;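 active = inhibition above 20% together with a positive visual image hit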;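 note: compound added about 3h40 before a 20 min TNFalpha stimulation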;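 for inhibition: signal is the nuclear over cytoplasmic p65 intensity ratio per well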); conditions: HUVEC TNFa-induced p65 nuclear translocation; cell count: measured here: nuclei count (cytotoxicity indicator), at 2.08 µM; inhibition: at 2 µM, stronger effect = higher value, 0% TNFa-plus-vehicle, 100% no-TNFa wells
[2] = reduction of polyQ htt aggregates in cells – imaging, exon1htt(103Q)mCFP cells, high-content imaging, primary screen (AID 483;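 active = visual image review flags a hit and inhibition of aggregation exceeds 20%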;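 note: compound exposure lasted 3 days before fixation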;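 for nuclei count: percent of the per-plate median nuclei count of sample wells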); conditions: exon1htt(103Q)mCFP cell line, aggregate imaging, at 2 µM; inhibition of aggregation: stronger effect = higher value; nuclei count: measured here: cell count, toxicity
[3] = endothelial E-selectin expression blockers – imaging, HUVEC, immunofluorescence, MLSMR starter and 10KST1 sets, primary screen (AID 487;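 active = visually confirmed hit in the image check and inhibition above 20%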;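 for inhibition: signal is fraction of cell area covered by stained E-selectin grains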;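 for nuclei count: 100% = median nuclei count of all wells on the same plate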); conditions: HUVEC TNFalpha-induced E-selectin immunofluorescence imaging, at 2 µM; inhibition: stronger effect = higher value; nuclei count: measured here: cell number, toxicity
[4] = biological target: Voltage-gated potassium channel subunit beta-2 (Rattus norvegicus) (UniProt P62483); experiment: inhibitors of rat Kvbeta2 reductase activity – biochemical, NADPH fluorescence, primary screen (AID 622); conditions: recombinant KvBeta, 4-cyanobenzaldehyde reduction, at 10 µM, stronger effect = higher value;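 note: slope of raw intensity against log time taken from 70 to 1610 s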
Sequence of Voltage-gated potassium channel subunit beta-2 (Rattus norvegicus) (P62483 whole entry, looked up): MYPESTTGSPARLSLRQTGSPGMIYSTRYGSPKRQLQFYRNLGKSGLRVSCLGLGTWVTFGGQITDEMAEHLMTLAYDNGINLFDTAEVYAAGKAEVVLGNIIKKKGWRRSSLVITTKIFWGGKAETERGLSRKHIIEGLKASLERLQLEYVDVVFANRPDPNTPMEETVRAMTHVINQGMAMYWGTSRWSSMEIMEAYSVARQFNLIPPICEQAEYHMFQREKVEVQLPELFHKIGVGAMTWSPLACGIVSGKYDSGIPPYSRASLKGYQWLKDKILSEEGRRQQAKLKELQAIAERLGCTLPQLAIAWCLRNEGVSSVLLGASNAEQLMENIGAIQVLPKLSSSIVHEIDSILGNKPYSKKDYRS

[5] = biological target: Voltage-gated potassium channel subunit beta-2 (Rattus norvegicus) (UniProt P62483); experiment: enhancers of rat Kvbeta2 NADPH turnover – biochemical, NADPH fluorescence, primary screen (AID 623;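 active = NADPH fluorescence slope more negative than the mean of all samples by about 3 SD, 99.7% confidence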;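 note: fluorescence intensity change per second fitted from 20 to 320 s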); conditions: Recombinant KvBeta, NADPH fluorescence decrease slope, 10 min; at 10 µM; stronger effect = lower value
[6] = biological target: Alpha-2C adrenergic receptor (Homo sapiens) (UniProt P18825); experiment: compounds altering alpha2C-coupled GIRK flux – cell-based, HEK293 alpha2C/GIRK1/2, thallium flux, primary screen (AID 624;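 active = fluorescence slope after compound addition differing from the mean of all screened samples at 99.7% confidence, in either direction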;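 note: slope of fluorescence ratio to pre-addition baseline per second over 15 to 24 s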); conditions: thallium flux BTC fluorescence, at 10 µM, actives lie on both sides
Sequence of Alpha-2C adrenergic receptor (Homo sapiens) (P18825 whole entry, looked up): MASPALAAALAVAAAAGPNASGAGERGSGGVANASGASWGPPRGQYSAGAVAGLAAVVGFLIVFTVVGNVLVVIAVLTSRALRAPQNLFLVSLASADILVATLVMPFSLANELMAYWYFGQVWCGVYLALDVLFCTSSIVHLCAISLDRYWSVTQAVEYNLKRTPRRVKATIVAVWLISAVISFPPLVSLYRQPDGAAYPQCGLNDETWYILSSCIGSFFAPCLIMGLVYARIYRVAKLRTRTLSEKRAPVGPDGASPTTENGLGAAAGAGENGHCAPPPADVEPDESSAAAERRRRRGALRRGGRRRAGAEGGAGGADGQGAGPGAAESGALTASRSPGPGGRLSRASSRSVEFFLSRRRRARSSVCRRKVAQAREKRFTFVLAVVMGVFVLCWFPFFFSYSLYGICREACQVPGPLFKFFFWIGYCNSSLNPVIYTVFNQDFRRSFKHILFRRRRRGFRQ

[7] = blockers of RIG-like receptor reporter activation – cell-based, Sendai virus stimulus, luciferase, 10K MLSCN set, TLR/RLR signaling modifier project, primary screen (AID 602276;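 active = inhibition at or above 50% at 10 µM; inactive = inhibition below 50%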;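 note: firefly luciferase from ISG56 promoter only with Renilla not read in this screen; 0% = Sendai virus plus DMSO and 100% = medium plus DMSO without virus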); conditions: HEK293 RL24 IRF3 luciferase reporter, at 10 µM, stronger effect = higher value
[8] = TLR3 IRF3 reporter activation blockers – cell-based, poly I:C stimulus, luciferase, 10K MLSCN set, primary screen (AID 602277;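 active = inhibition of the reporter signal at or above 50%; inactive = inhibition below 50%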); conditions: HEK293-TLR3 RL24 IRF3 luciferase reporter, at 10 µM, stronger effect = higher value
[9] = inhibitors of larval lipid processing in zebrafish, primary screen, whole organism, PED6 fluorescence, gall bladder and intestine (AID 686;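 active = a full or partial loss of lipid-probe fluorescence in the fish gall bladder, intestine or both, judged by eye; inactive = no fluorescence loss, or compound toxic to the fish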;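 note: larvae 5 to 7 days old with five fish per well; signal comes from phospholipase A2 cleavage of quenched PED6 carried via bile; overnight exposure to compound and PED6 before scoring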); conditions: Zebrafish larvae PED6 lipid processing, fluorescence scoring; screened at 20 µM (by protocol)
How it was run: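 system = live zebrafish larvae aged 5-7 days, whole organism | probe or stimulus = ingested quenched lipid PED6 at 100 nM | doses = 20 µM single dose | timing = overnight exposure | detection = fluorescence microscopy with visual scoring of gall bladder and intestine | read-out = visual per-well fluorescence inhibition score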

SMILES	cell count [1]	inhibition [1]	inhibition of aggregation [2]	nuclei count [2]	inhibition [3]	nuclei count [3]	fluorescence slope [4]	NADPH fluorescence slope [5]	slope [6]	inhibition [7]	inhibition [8]	outcome [9]
COc1ccc(N2CCN(C(=O)CCNS(=O)(=O)c3ccc(Br)s3)CC2)cc1	338	2.9% (inactive)	-0.1% (inactive)	101%	-297% (inactive)	108%	-0.423 (inactive)	-0.000118 (inactive)	0.00529 (inactive)	7.87% (inactive)	12.4% (inactive)	
O=C(COc1ccccc1)Nc1ccccc1N1CCN(c2ccccc2)CC1	672	10.8% (inactive)	-7.4% (inactive)	84.2%	-71.5% (inactive)	110%	-0.609 (inactive)	-3.5e-05 (inactive)	0.00412 (inactive)	16.7% (inactive)	3.18% (inactive)	
CC(=O)/C(C[N+]1(C)CCCCC1)=N\O	566	12.1% (inactive)	17.4% (inactive)	107%	26.6% (inactive)	107%	-0.403 (inactive)	-5.2e-05 (inactive)	0.00495 (inactive)	8.76% (inactive)	13.4% (inactive)	inactive
O=C(O)C(c1ccccc1)N1CCCC1 (stereo unspecified)	643	3.4% (inactive)	-1.7% (inactive)	108%	-110% (inactive)	104%	-0.291 (inactive)	-6.9e-06 (inactive)	0.00482 (inactive)	13% (inactive)	8.7% (inactive)	inactive
COc1ccc(N(CC(=O)N2CCCCC2)S(=O)(=O)c2ccccc2)c(OC)c1	622	-7.8% (inactive)	-4.8% (inactive)	104%	-218% (inactive)	132%	-0.278 (inactive)	-7.4e-06 (inactive)	0.00613 (inactive)	12% (inactive)	26.9% (inactive)	
Cc1ccc(C)c(N2CCN(CCCNC(=O)Cn3cc4c(n3)CCC(C)C4)CC2)c1 (stereo unspecified)	554	9.9% (inactive)	-8.9% (inactive)	90.9%	29.9% (inactive)	106%	-0.574 (inactive)	-2.4e-05 (inactive)	0.00559 (inactive)	13.6% (inactive)	41% (inactive)	
CC(=O)c1cccc(NC(=O)NCc2ccco2)c1	385	0.8% (inactive)	-4.5% (inactive)	74.6%	-43.8% (inactive)	79.8%	-0.386 (inactive)	6.8e-06 (inactive)	0.00558 (inactive)	-3.74% (inactive)	-37.3% (inactive)	inactive
CN(C)C(=O)CSc1nnc2sc3ccccc3n12	388	-9.2% (inactive)	-15.4% (inactive)	105%	-32.3% (inactive)	102%	-0.438 (inactive)	-2.4e-05 (inactive)	0.00511 (inactive)	15.9% (inactive)	23.7% (inactive)	inactive
COc1ccc(-c2nnn(CCc3nn[nH]n3)n2)cc1OC	419	-7.7% (inactive)	1.4% (inactive)	70.5%	-9.7% (inactive)	112%	-0.561 (inactive)	-2.6e-05 (inactive)	0.00328 (inactive)	8.58% (inactive)	-8.87% (inactive)	
CC(C)(C)c1ccc(C(=O)N2CCC(C(=O)NCc3ccncc3)CC2)cc1	344	-5.2% (inactive)	-12.2% (inactive)	108%	-64.8% (inactive)	113%	-0.368 (inactive)	-4.7e-05 (inactive)	0.00471 (inactive)	-14.5% (inactive)	-39% (inactive)	inactive
O=C(Nc1cc(C(=O)N2CCCC2)ccc1N1CCCC1)c1ccccc1F	612	2% (inactive)	-12.8% (inactive)	107%	-93% (inactive)	95.8%	-0.343 (inactive)	-7.2e-05 (inactive)	0.00481 (inactive)	-1.26% (inactive)	-54% (inactive)	inactive
COc1ccc(CN(CC(=O)NCC2CCCO2)C(=O)CCC(=O)Nc2cc(C)on2)cc1 (stereo unspecified)	242	7.6% (inactive)	7.1% (inactive)	89.3%	13.1% (inactive)	104%	-0.399 (inactive)	-1.6e-05 (inactive)	0.00463 (inactive)	-9.53% (inactive)	-6.1% (inactive)	inactive
Cn1c(C(=O)OC(C(=O)NC2CCCC2)c2cccnc2)cc2sccc21 (stereo unspecified)	495	4% (inactive)	9.5% (inactive)	100%	-76.7% (inactive)	102%	-0.437 (inactive)	-5.4e-05 (inactive)	0.00446 (inactive)	18.1% (inactive)	15.4% (inactive)	active; weak signal in gallbladder and intestine
